Assay results taken from article PMC3773863 (Bioorganic & medicinal chemistry letters, 2013).

How the values were obtained:
[1] = system: OVCAR-3 ovarian cancer cells; assay: NCI in vitro human tumor cell screen, OVCAR-3; format: cell-based
Method in brief: (§1)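 NCI-60 panel screen. GI50 is the log concentration that […]. TGI is the log concentration giving total growth inhibition. LC50 is the log concentration needed to kill 50% of the test population.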

[2] = system: MDA-MB-468 breast cancer cells; assay: NCI in vitro human tumor cell screen, MDA-MB-468; format: cell-based
Method in brief: as §1

[3] = system: M14 melanoma cells; assay: NCI in vitro human tumor cell screen, M14; format: cell-based
Method in brief: as §1

[4] = system: RXF 393 renal cancer cells; assay: NCI in vitro human tumor cell screen, RXF 393; format: cell-based
Method in brief: as §1

[5] = system: Colo205 colon cancer cells; assay: NCI in vitro human tumor cell screen, Colo205; format: cell-based
Method in brief: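 NCI-60 panel screen. GI50 is the log concentration that […]. TGI is the log concentration giving total growth inhibition.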

[6] = system: SK-OV-3 ovarian cancer cells; assay: NCI in vitro human tumor cell screen, SK-OV-3; format: cell-based
Method in brief: as §1

[7] = system: SF-295 CNS cancer cells; assay: NCI in vitro human tumor cell screen, SF-295; format: cell-based
Method in brief: as §1

[8] = system: DU-145 prostate cancer cells; assay: NCI in vitro human tumor cell screen, DU-145; format: cell-based
Method in brief: as §1

[9] = target: pure porcine brain tubulin proteins (Sus scrofa, UniProt P02550+P02554); assay: In vitro tubulin polymerization assay; format: biochemical; details: GPEM buffer, 37 °C, absorbance 340 nm
pure porcine brain tubulin proteins, sequence (P02550 whole entry): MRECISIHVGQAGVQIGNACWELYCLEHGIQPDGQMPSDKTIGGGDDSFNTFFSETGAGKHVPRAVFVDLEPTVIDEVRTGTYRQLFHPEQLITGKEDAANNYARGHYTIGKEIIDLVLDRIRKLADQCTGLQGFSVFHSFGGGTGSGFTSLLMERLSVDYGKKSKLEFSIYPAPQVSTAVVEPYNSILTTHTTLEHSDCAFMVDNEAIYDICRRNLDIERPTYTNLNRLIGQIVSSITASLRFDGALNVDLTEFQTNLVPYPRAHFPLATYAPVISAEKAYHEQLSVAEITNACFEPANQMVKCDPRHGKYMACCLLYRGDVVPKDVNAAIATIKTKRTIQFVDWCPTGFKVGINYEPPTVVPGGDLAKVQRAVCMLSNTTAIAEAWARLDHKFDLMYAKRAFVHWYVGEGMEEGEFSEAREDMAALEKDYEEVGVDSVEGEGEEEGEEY
pure porcine brain tubulin proteins, sequence (P02554 whole entry): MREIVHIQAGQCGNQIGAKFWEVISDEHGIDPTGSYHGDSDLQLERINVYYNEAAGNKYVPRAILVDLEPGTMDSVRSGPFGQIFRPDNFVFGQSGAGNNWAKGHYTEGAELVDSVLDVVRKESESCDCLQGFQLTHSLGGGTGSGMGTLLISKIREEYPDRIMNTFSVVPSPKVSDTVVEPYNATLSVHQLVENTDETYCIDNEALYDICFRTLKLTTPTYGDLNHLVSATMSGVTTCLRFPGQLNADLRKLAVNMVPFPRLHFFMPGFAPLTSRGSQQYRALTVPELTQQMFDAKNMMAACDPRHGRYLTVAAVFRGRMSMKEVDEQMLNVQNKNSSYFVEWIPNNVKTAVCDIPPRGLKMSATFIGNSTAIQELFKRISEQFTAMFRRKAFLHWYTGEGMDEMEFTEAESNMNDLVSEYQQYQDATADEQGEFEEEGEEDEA

[10] = system: NCI/ADR-RES ovarian cancer cells; assay: NCI in vitro human tumor cell screen, NCI/ADR-RES; format: cell-based
Method in brief: as §1

[11] = system: SR leukemia cells; assay: NCI in vitro human tumor cell screen, SR; format: cell-based
[12] = system: SK-MEL-5 melanoma cells; assay: NCI in vitro human tumor cell screen, SK-MEL-5; format: cell-based
Method in brief: as §1

[13] = system: NCI-H522 non-small cell lung cancer cells; assay: NCI in vitro human tumor cell screen, NCI-H522; format: cell-based
[14] = system: MDA-MB-435 melanoma cells; assay: NCI in vitro human tumor cell screen, MDA-MB-435; format: cell-based
[15] = system: NCI-H522 cells; assay: MTT anti-proliferation assay, NCI-H522; format: cell-based, human; details: read-out: IC50 proliferation of NCI-H522 cells, 48 h incubation
Method in brief: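 NCI-H522 cells in log-phase growth were exposed at 37 °C to test compound or DMSO vehicle in complete medium for 48 h. They were then given MTT (1 mg/mL in 1X PBS) for 2 h at 37 °C. Absorbance was read at 570 nm and corrected at 630 nm.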

[16] = system: α-tubulin and β-tubulin in NCI-H522 cells; assay: In vivo tubulin assembly assay; format: cell-based, human; details: 24 h, 6h 10, 30, 100 nM, vincristine and paclitaxel 100 nM

2-(3-hydroxy-5-methoxyphenyl)-6-pyrrolidin-1-ylquinolin-4-one [Compound 6h]
logGI50 [1]: −7.63 | logLC50 [1]: −5.19 | logTGI [1]: −7.05 | logGI50 [2]: −6.58 | logLC50 [2]: >−4.00 | logTGI [2]: −5.70 | logGI50 [3]: −7.52 | logLC50 [3]: >−4.00 | logTGI [3]: −4.80 | logGI50 [4]: −7.39 | logLC50 [4]: >−4.00 | logTGI [4]: −4.62 | logGI50 [5]: −7.27 | logTGI [5]: −6.66 | logGI50 [6]: −7.63 | logLC50 [6]: >−4.00 | logTGI [6]: −4.60 | logGI50 [7]: −6.96 | logLC50 [7]: >−4.00 | logTGI [7]: −4.95 | logGI50 [8]: −7.51 | logLC50 [8]: >−4.00 | logTGI [8]: −6.59 | effect on tubulin polymerization [9]: inhibited tubulin polymerization in a concentration-dependent manner | logGI50 [10]: −7.21 | logLC50 [10]: >−4.00 | logTGI [10]: −6.29 | logGI50 [11]: < −8.00 | logLC50 [11]: >−4.00 | logTGI [11]: > −4.00 | logGI50 [12]: −7.61 | logLC50 [12]: −6.31 | logTGI [12]: −7.18 | logGI50 [13]: < −8.00 | logLC50 [13]: −5.41 | logTGI [13]: < −8.00 | logGI50 [14]: < −8.00 | logTGI [14]: −7.53 | IC50 [15]: 42.3 ± 1.2 nM

CC(=O)O[C@H]1C(=O)[C@@]2(C)[C@H]([C@H](OC(=O)c3ccccc3)[C@]3(O)C[C@H](OC(=O)[C@H](O)[C@@H](NC(=O)c4ccccc4)c4ccccc4)C(C)=C1C3(C)C)[C@]1(OC(C)=O)CO[C@@H]1C[C@@H]2O [paclitaxel]
effect on α-tubulin and β-tubulin in the cytoskeletal fraction [16]: caused tubulin polymerization

CC[C@]1(O)C[C@H]2CN(CCc3c([nH]c4ccccc34)[C@@](C(=O)OC)(c3cc4c(cc3OC)N(C=O)[C@H]3[C@@](O)(C(=O)OC)[C@H](OC(C)=O)[C@]5(CC)C=CCN6CC[C@]43[C@@H]65)C2)C1 [vincristine]
effect on tubulin polymerization [9]: inhibited tubulin polymerization

CC[C@]1(O)C[C@@H]2CN(CCc3c([nH]c4ccccc34)[C@@](C(=O)OC)(c3cc4c(cc3OC)N(C)[C@H]3[C@@](O)(C(=O)OC)[C@H](OC(C)=O)[C@]5(CC)C=CCN6CC[C@]43[C@@H]65)C2)C1 [vinblastine]
effect on tubulin polymerization [9]: inhibited tubulin polymerization
